The results in this text go back to publication PMC7614804 (Journal of medicinal chemistry, 2022).

What is called Kd is the free concentration of one partner at which half of the binding sites on the other are occupied at equilibrium, for simple one-to-one binding. Lower therefore signals higher affinity.

Molecules are shown by their SMILES.

Test [1] deals with T1, Pa MurB (Pseudomonas aeruginosa, UniProt Q9HZM7).
T1 sequence (Q9HZM7 1-339): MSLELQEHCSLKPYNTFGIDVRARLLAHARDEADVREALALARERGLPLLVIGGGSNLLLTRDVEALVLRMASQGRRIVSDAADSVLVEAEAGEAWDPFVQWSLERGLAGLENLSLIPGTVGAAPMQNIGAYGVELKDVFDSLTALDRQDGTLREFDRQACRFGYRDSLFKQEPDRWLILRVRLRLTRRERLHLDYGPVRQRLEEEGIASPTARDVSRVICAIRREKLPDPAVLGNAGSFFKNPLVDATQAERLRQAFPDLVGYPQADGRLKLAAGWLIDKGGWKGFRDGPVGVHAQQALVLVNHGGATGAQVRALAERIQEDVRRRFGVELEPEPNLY
In words: Isothermal titration calorimetry. The format is binding. The essentials:
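ITC at 25 °C. Pa MurB was dialysed overnight at 4 °C into 25 mM Tris-HCl pH 8.0, 150 mM NaCl; cell and syringe solutions were in the same buffer with 5% DMSO final. Usually 50 μM MurB with 3.0 mM fragment; some runs used 1.0 or 0.5 mM ligand or 200 μM MurB. A 0.4 μL first injection was discarded, then 28 × 1.5 μL every 120 s. One-site fit; LE = −(RTlnKd)/heavy atoms, in kcal/mol per heavy atom.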
(In general: Isothermal titration calorimetry measures the heat released or taken up as one component is titrated into another.)

Test [2] deals with T1, Pa MurB. In words: Surface plasmon resonance. The format is binding. The essentials: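 Pa MurB amine-coupled to a CM5 chip. Running buffer: 10 mM NaPO4 pH 7, 150 mM NaCl, 2% DMSO, 25 °C. Each test compound at 1 mM in running buffer was injected for 30 s at […], with 320 s dissociation. Each was run twice, in reverse orders, with solvent correction. Response units were compared visually with those of the initial pyrazole fragment hit.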
In general terms: In SPR one partner is held on a chip, and binding of the other changes the refractive index at the surface.

The mark [3] stands for this setting: Table 3, LE = –(RTlnKd)/(number of heavy atoms).
The mark [4] stands for this setting: Table 3, RU of fragment at 1 mM compared with RU of fragment 4, n = 2.
Where [5] appears, read: Table 4, LE = −(RTlnKd)/(number of heavy atoms).
[6] abbreviates: Table 4, RU of fragment at 1 mM compared with RU of fragment 4, n = 2.
The mark [7] stands for this setting: Kd(μM) ITC, Table 4, 50 μM MurB, 3.0 mM fragment, fragment 41: 200 μM MurB.
Where [8] appears, read: Table 5, LE = −(RTlnKd)/(number of heavy atoms).
The mark [9] stands for this setting: Table 5, RU of compound at 1.0 mM compared with RU of fragment 4, n = 2.
[10] abbreviates: Table 6, RU of fragment at 1.0 mM compared with RU of fragment 4, n = 2.
Setting [11] is: Table 6, LE = −(RTlnKd)/(number of heavy atoms).

Regarding `Cc1c(C(=O)O)nnn1-c1ccccc1` [Fragment 19], at Pa MurB [1] (Kd(μM) ITC, Table 3, 50 μM MurB, 3.0 mM fragment), the Kd stood at 877 ± 154 µM. This compound also came in with an LE on Pa MurB [1] (setting [3]) of 0.28 kcal/mol per heavy atom. Moreover, the “SPR RU>RUf4 1.0 mM” value at Pa MurB [2] (setting [4]) was “no”. The compound `Cc1cc(C(=O)O)c(C)n1-c1ccccc1` [Fragment 20] had an LE on Pa MurB [1] (setting [3]) of 0.34 kcal/mol per heavy atom. In addition, the “SPR RU>RUf4 1.0 mM” value on Pa MurB [2] (setting [4]) was “yes”. As for `Cc1nc(C(=O)O)c(C)n1-c1ccccc1` [Fragment 21], on Pa MurB [2] (setting [4]), the “SPR RU>RUf4 1.0 mM” value is “no”. The compound `Cc1cc(C(=O)O)c(C(F)(F)F)n1-c1ccccc1` [Fragment 22] registered an LE on Pa MurB [1] (setting [3]) of 0.28 kcal/mol per heavy atom. The “SPR RU>RUf4 1.0 mM” value at Pa MurB [2] (setting [4]) is reported as “yes”. At Pa MurB [1] (Kd (ITC)), `Cc1c(C(=O)O)cc(CCO)n1-c1ccccc1` [Fragment 23] yielded a Kd of 208 ± 15 µM. Moreover, the LE on Pa MurB [1] (setting [3]) worked out at 0.28 kcal/mol per heavy atom.

The compound `O=C(O)c1cnn(-c2ccccc2Cl)c1C(F)(F)F` [Fragment 30] gave an LE on Pa MurB [1] (setting [5]) of 0.27 kcal/mol per heavy atom. In addition, the “SPR RU>RUf4 1.0 mM” value on Pa MurB [2] (setting [6]) was “yes”. The matching figures for `O=C(O)c1cnn(-c2ccccc2Br)c1C(F)(F)F` [Fragment 31]: 0.29 kcal/mol per heavy atom and “yes”. On the same counts, the results for `Cc1ccccc1-n1ncc(C(=O)O)c1C(F)(F)F` [Fragment 32] are 0.31 kcal/mol per heavy atom and “yes”. Regarding `COc1ccc(-n2ncc(C(=O)O)c2C(F)(F)F)cc1` [Fragment 35], the “SPR RU>RUf4 1.0 mM” value at Pa MurB [2] (setting [6]) is “no”. The compound `Cc1cc([N+](=O)[O-])ccc1-n1ncc(C(=O)O)c1C(F)(F)F` [Fragment 36] returned a Kd at Pa MurB [1] (setting [7]) of 208 ± 28 µM. Besides, the LE on Pa MurB [1] (setting [5]) is listed as 0.23 kcal/mol per heavy atom. Moreover, on Pa MurB [2] (setting [6]), the “SPR RU>RUf4 1.0 mM” value was “yes”.

As for `Cc1cccc(-n2ncc(C(=O)O)c2C(F)(F)F)c1C` [Fragment 38], on Pa MurB [1] (setting [7]), the Kd turned out to be 99 ± 7.2 µM. This compound yielded an LE at Pa MurB [1] (setting [5]) of 0.27 kcal/mol per heavy atom. The “SPR RU>RUf4 1.0 mM” value at Pa MurB [2] (setting [6]) is “yes”. The matching figures for `Cc1ccc(-n2ncc(C(=O)O)c2C(F)(F)F)c(C)c1` [Fragment 39]: 85.5 ± 8 µM, 0.28 kcal/mol per heavy atom and “yes”. Compound `Cc1ccc(C)c(-n2ncc(C(=O)O)c2C(F)(F)F)c1` [Fragment 40] had an LE on Pa MurB [1] (setting [5]) of 0.26 kcal/mol per heavy atom. Also, the “SPR RU>RUf4 1.0 mM” value on Pa MurB [2] (setting [6]) is “yes”. Turning to `Cc1cccc(C)c1-n1ncc(C(=O)O)c1C(F)(F)F` [Fragment 41], the LE at Pa MurB [1] (setting [5]) worked out at 0.31 kcal/mol per heavy atom. Turning to `O=C(O)c1cnn(-c2c(Cl)cccc2Cl)c1C(F)(F)F` [Fragment 42], at Pa MurB [1] (setting [7]), binding was characterised by a dissociation constant (Kd) of 60.2 ± 4.4 µM. Besides, the LE at Pa MurB [1] (setting [5]) is listed as 0.29 kcal/mol per heavy atom. In addition, the “SPR RU>RUf4 1.0 mM” value on Pa MurB [2] (setting [6]) is reported as “yes”. As for `O=C(O)c1cnn(-c2ccc(Cl)c(Cl)c2)c1C(F)(F)F` [Fragment 43, 1-(3,4-Dichlorophenyl)-5-(trifluoromethyl)-1H-pyrazole-4-carboxylic Acid], the LE at Pa MurB [1] (setting [5]) was found to be 0.31 kcal/mol per heavy atom. Besides, the “SPR RU>RUf4 1.0 mM” value on Pa MurB [2] (setting [6]) is on record as “yes”. The compound `Cc1cc(Cl)c(Cl)cc1-n1ncc(C(=O)O)c1C(F)(F)F` [Fragment 44] gave an LE at Pa MurB [1] (setting [8]) of 0.35 kcal/mol per heavy atom. Also, the “SPR RU>RUf4 1.0 mM” value at Pa MurB [2] (setting [9]) is listed as “yes”. Turning to `Cc1c(-n2ncc(C(=O)O)c2C(F)(F)F)ccc(Cl)c1Cl` [Fragment 45], the LE on Pa MurB [1] (setting [8]) is given as 0.32 kcal/mol per heavy atom. For the same compound, the “SPR RU>RUf4 1.0 mM” value on Pa MurB [2] (setting [9]) is on record as “yes”. The matching figures for `Cc1ccccc1-n1c(C)cc(C(=O)O)c1C` [Fragment 46]: 0.34 kcal/mol per heavy atom and “yes”. `Cc1cccc(C)c1-n1c(C)cc(C(=O)O)c1C` [Fragment 47] had an LE on Pa MurB [1] (setting [8]) of 0.32 kcal/mol per heavy atom. Moreover, the “SPR RU>RUf4 1.0 mM” value on Pa MurB [2] (setting [9]) was “no”. With `Cc1cc(C(=O)O)c(C)n1-c1ccc(Cl)c(Cl)c1` [Fragment 48], on Pa MurB [1] (setting [8]), the LE is given as 0.33 kcal/mol per heavy atom. Besides, the “SPR RU>RUf4 1.0 mM” value at Pa MurB [2] (setting [9]) is “no”.

In the case of `Cc1cc(C(=O)O)c(C)n1-c1cccc(Cl)c1` [Fragment 49], the “SPR RU>RUf4 1.0 mM” value on Pa MurB [2] (setting [9]) was “yes”. Still for that read-out and setting: under `Cc1cc(C(=O)O)c(C)n1-c1ccc(Cl)cc1` [Fragment 50] stands “no”.

Compound `Cc1cc(Cl)c(Cl)cc1-n1c(C)cc(C(=O)O)c1C` [Fragment 51] had an LE on Pa MurB [1] (setting [8]) of 0.33 kcal/mol per heavy atom.

In turn, `Cc1c(-n2c(C)cc(C(=O)O)c2C)ccc(Cl)c1Cl` [Fragment 52] showed an LE on Pa MurB [1] (setting [8]) of 0.33 kcal/mol per heavy atom. At Pa MurB [1] (setting [8]), `Cc1ccccc1-n1c(C)cc(C(=O)O)c1C(F)(F)F` [Fragment 53] registered an LE of 0.30 kcal/mol per heavy atom. On Pa MurB [2] (setting [9]), the “SPR RU>RUf4 1.0 mM” value is recorded as “yes”.

For the compound `Cc1cc(Cl)c(Cl)cc1-n1c(C)cc(C(=O)O)c1C(F)(F)F` [Fragment 54], the LE on Pa MurB [1] (setting [8]) came out at 0.32 kcal/mol per heavy atom.

For `Cc1c(-n2c(C)cc(C(=O)O)c2C(F)(F)F)ccc(Cl)c1Cl` [Fragment 55], the LE at Pa MurB [1] (setting [8]) was found to be 0.31 kcal/mol per heavy atom. The “SPR RU>RUf4 1.0 mM” value on Pa MurB [2] (setting [9]) is “yes”. For the compound `CS(=O)(=O)NC(=O)c1cnn(-c2ccccc2)c1C(F)(F)F` [Fragment 59], the “SPR RU>RUf4 1.0 mM” value on Pa MurB [2] (setting [10]) is reported as “no”. For `O=C(NS(=O)(=O)c1ccccc1)c1cnn(-c2ccccc2)c1C(F)(F)F` [Fragment 60], the dissociation constant (Kd) on Pa MurB [1] (Kd (ITC)) is 320 ± 60 µM; at Pa MurB [1] (Kd(μM) ITC, Table 6, 50 μM Pa MurB, 3.0 mM fragment), 324 ± 59 µM. Also, at Pa MurB [1] (setting [11]), the LE is reported as 0.18 kcal/mol per heavy atom. For the same compound, the “SPR RU>RUf4 1.0 mM” value on Pa MurB [2] (setting [10]) was “yes”. `Cc1cccc(C)c1-n1ncc(C(=O)NS(=O)(=O)c2ccccc2)c1C(F)(F)F` [Fragment 62] showed an LE at Pa MurB [1] (setting [11]) of 0.22 kcal/mol per heavy atom. In addition, the “SPR RU>RUf4 1.0 mM” value on Pa MurB [2] (setting [10]) is “yes”. In turn, `Cc1cc(Cl)c(Cl)cc1-n1ncc(C(=O)NS(=O)(=O)c2ccccc2)c1C(F)(F)F` [Fragment 64] displayed an LE on Pa MurB [1] (setting [11]) of 0.22 kcal/mol per heavy atom.
